Measurements reported in paper PMC6541004 (Antiviral research, 2018).
Like-named read-outs stand apart in the source and are kept apart here.

Assays:
DENV2 = experiment: Plaque assay of DENV2 infectivity; type: cell-based; conditions: Dengue virus, DENV2, read-out: EC50 (PFU)
[1] = system: oleic acid-induced LD in DENV2 infected BHK-21 cells; experiment: Oil Red O staining of lipid droplets; type: cell-based; conditions: 0.1 mM oleic acid-BSA, 5 μM, 24 h, absorbance at 405 nm
Summary of the method: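 BHK-21 cells in MEM with 10% FBS were infected with DENV2 at MOI 1 for 1 h. They were then incubated for 24 h in MEM with 0.1 mM oleic acid-BSA plus test compound (5 μM in imaged wells), with 1% DMSO as negative control. Cells were PBS-washed, fixed in 4% paraformaldehyde for 10 min, and stained with ORO and DAPI. Dye was extracted in 100% isopropanol and read at A405. Duplicates were averaged.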

actin = conditions: read-out: IC50 of inhibition of actin polymerization; ref Dhar et al., 2015; cited from earlier work
DENV2 replicon = experiment: microbe, parasite or virus in culture; type: cell-based; conditions: Dengue virus, DENV2, BHK-21, 24 h, read-out: EC50 (replicon)
[2] = Cell-based cytotoxicity assay; design: species or system Baby Hamster; conditions: hamster
DENV2 NS2B-NS3pro = DENV2 NS2B-NS3pro (Dengue virus type 2, UniProt P14340); experiment: In vitro protease assay; type: biochemical
BHK-21 cells = experiment: Cell-based cytotoxicity assay; design: species or system Baby Hamster
[3] = read-out: IC50 (protease activity), mean ± SD of two replicates, 25 nM DENV2 protease, 25 μM substrate Bz-Nle-Lys-Arg-Arg-AMC, 30 min, inhibitor concentrations 1.56-200 μM

Sequence of DENV2 NS2B-NS3pro (P14340 1476-1653): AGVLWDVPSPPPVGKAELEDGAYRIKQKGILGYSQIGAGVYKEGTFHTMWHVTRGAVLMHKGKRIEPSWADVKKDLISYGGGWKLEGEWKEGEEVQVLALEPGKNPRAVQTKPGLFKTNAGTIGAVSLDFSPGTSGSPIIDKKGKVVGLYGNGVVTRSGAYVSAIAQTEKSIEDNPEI
Sequence of DENV2 NS2B-NS3pro (P14340 1398-1437): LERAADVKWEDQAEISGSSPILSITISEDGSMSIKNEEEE

In the case of `COc1cc(C=CC(=O)CC(=O)C=Cc2ccc(O)c(OC)c2)ccc1O` [CC1, 1,7-bis(4-hydroxy-3-methoxyphenyl)-1,6-heptadiene-3,5-dione, reference compound], the EC50 (DENV2) is given as 14 ± 4.62 µM, the “oleic acid-induced lipid droplets (LD), Oil Red O” value [1] is given as “affected LD levels” and the IC50 (actin) is given as 16 µM. The EC50 (DENV2 replicon) was 13.9 ± 2.08 µM, the CC50 at 24 h ([2]; BHK-21 cells) was 49 ± 8.24 µM and the IC50 (DENV2 NS2B-NS3pro) was 66 ± 13.1 µM.

Work on `COc1cc(/C=C2\CC/C(=C\c3ccc(O)c(OC)c3)C2=O)ccc1O` [CC4] yielded an IC50 (DENV2 NS2B-NS3pro; [3]) of 43.9 ± 10.1 µM.

Compound `COc1cc(C=C2CCCC(=Cc3ccc(O)c(OC)c3)C2=O)ccc1O` [CC5] has a CC50 (BHK-21 cells) of 25.5 ± 2.64 µM and an IC50 (DENV2 NS2B-NS3pro; [3]) of 61 ± 8.7 µM.

Compound `O=C(/C=C/c1ccc(O)cc1)CC(=O)/C=C/c1ccc(O)cc1` [CC2, Bisdemethoxycurcumin] has an EC50 (DENV2) of 6.49 ± 0.22 µM, an EC50 (DENV2 replicon) of 26.4 ± 3.67 µM and a CC50 at 24 h [2] of 43.4 ± 5.19 µM. It also gave an IC50 (DENV2 NS2B-NS3pro) of 36.2 ± 9.67 µM.
